We go through 1 compound from ChEMBL document CHEMBL2029240 (ACS Med Chem Lett, 2011).

The source made the active and inactive calls. No cut-off for these calls is given here.

Data set [1] concerns the target C-C chemokine receptor type 5 (Homo sapiens) (UniProt P51681). In words: Inhibition of CCR5 at 1 uM. The method, boiled down: (§1)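 Single-concentration screen at 1 μM against a broad panel of more than 50 targets (ion channels, transporters, chemokine receptors, other GPCRs), scored for significant inhibition.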
The target in data set [2] is T1, C-X-C chemokine receptor type 3 (Homo sapiens) (UniProt P49682).
T1 sequence (whole entry): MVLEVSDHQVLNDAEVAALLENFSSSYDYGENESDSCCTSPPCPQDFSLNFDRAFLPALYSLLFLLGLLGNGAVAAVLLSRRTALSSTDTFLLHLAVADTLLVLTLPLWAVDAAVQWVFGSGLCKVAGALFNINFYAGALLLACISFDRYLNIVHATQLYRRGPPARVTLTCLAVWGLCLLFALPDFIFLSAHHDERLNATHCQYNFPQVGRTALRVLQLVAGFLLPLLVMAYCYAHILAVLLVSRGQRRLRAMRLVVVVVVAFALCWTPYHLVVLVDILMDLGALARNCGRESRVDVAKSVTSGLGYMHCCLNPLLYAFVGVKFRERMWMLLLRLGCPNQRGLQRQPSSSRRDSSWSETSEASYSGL
The experiment in a line: Inhibition of CXCR3 at 1 uM. The method, boiled down: as §1

The nature of data set [3]: Oral bioavailability in dog at 10 mg/kg. The class given is ADME, organism-based, Canis lupus familiaris. To be noted: in vivo.
Data set [4] is described as follows: Half life in dog at 10 mg/kg, po. Type of data set: ADME, organism-based, Canis lupus familiaris. Set-up: dose 10 mg/kg, route oral. To be noted: in vivo.
Data set [5] in a line: AUC in dog at 10 mg/kg, po. Type of data set: ADME, organism-based, Canis lupus familiaris. Set-up: dose 10 mg/kg, route oral. The following applies: plasma.
In data set [6] the target is Cytochrome P450 2C19 (Homo sapiens, UniProt P33261). The experiment in a line: Inhibition of CYP2C19. The class given is ADME.
Data set [7] has as its target Cytochrome P450 2C9 (Homo sapiens, UniProt P11712). In words: Inhibition of CYP2C9. The class given is ADME.
Data set [8] in a line: Clearance in dog at 2 mg/kg, iv. Type of data set: ADME, organism-based, Canis lupus familiaris. Set-up: dose 2 mg/kg, route intravenous. The following applies: in vivo.
Data set [9] can be described thus: Tmax in rat at 10 mg/kg, po. Type of data set: ADME, organism-based. Set-up: dose 10 mg/kg, route oral. The following applies: in vivo. Put shortly:
(§2)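 Rats were dosed iv at 2 mg/kg and orally at 10 mg/kg. Plasma PK parameters derived: CL (L/h/kg), Vss (L/kg), t1/2 (h), Cmax (nM), Tmax (h), AUC (nM h) and oral F%.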

Data set [10] concerns the target T2, C-C chemokine receptor type 3 (Homo sapiens) (UniProt P51677).
T2 sequence (whole entry): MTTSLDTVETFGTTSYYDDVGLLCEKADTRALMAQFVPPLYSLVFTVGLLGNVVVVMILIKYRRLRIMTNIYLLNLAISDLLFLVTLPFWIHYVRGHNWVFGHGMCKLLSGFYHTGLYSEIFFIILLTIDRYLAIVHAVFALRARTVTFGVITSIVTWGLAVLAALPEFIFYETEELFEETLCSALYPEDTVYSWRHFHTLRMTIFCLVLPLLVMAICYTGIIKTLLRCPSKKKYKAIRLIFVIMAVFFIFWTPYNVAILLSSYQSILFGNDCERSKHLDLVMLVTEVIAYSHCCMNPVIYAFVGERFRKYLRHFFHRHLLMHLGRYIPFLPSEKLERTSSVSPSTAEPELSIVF
The experiment in a line: Inhibition of CCR3 at 1 uM. Put shortly:
as §1

Data set [11] is described as follows: Tmax in dog at 10 mg/kg, po. To be noted: in vivo. Set-up: dose 10 mg/kg, route oral. Type of data set: ADME, organism-based, Canis lupus familiaris.
Data set [12] is described as follows: Drug metabolism in human S9 fraction assessed as glutathione adduct formation in the absence of NADPH. Type of data set: ADME, subcellular. The method, boiled down:
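Test agent incubated with human liver S9 fraction plus glutathione as cofactor, run both with and without NADPH. Read-out was detection of glutathione adducts.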

Data set [13] deals with Voltage-gated inwardly rectifying potassium channel KCNH2 (Homo sapiens, UniProt Q12809). In words: Displacement of [3H]dofetilide from human ERG. A general note: In a radioligand displacement assay an active substance lowers the binding of a labelled ligand.
Data set [14] deals with Rattus norvegicus. The experiment in a line: AUC in rat at 10 mg/kg, po. The class given is ADME, organism-based, Plasma. Set-up: dose 10 mg/kg, route oral. To be noted: in vivo. The method, boiled down: as §2

Chain of Cytochrome P450 2C9 (P11712 whole entry): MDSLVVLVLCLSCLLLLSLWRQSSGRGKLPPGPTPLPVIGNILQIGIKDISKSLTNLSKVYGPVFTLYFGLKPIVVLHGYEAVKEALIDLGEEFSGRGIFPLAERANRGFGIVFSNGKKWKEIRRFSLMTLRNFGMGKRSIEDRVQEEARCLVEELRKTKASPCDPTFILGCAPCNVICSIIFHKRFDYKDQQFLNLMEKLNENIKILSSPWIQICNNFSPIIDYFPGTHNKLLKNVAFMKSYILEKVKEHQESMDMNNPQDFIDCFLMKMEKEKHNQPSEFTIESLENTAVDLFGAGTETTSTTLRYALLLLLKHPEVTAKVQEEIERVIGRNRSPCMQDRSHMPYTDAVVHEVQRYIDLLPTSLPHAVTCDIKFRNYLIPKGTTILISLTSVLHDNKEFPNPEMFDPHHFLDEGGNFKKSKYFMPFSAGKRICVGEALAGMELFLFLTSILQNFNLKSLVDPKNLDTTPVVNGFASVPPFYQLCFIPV
Chain of C-C chemokine receptor type 5 (Homo sapiens) (P51681 whole entry, looked up): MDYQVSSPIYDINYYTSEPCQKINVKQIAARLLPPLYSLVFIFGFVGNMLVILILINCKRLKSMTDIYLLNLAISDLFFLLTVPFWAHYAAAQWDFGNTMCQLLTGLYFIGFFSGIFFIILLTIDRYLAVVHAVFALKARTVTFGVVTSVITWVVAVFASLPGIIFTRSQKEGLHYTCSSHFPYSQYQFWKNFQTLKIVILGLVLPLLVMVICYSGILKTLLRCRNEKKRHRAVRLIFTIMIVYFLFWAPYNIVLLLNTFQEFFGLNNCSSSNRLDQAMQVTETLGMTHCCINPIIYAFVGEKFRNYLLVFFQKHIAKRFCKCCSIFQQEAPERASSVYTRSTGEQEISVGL
Chain of Voltage-gated inwardly rectifying potassium channel KCNH2 (Q12809 whole entry): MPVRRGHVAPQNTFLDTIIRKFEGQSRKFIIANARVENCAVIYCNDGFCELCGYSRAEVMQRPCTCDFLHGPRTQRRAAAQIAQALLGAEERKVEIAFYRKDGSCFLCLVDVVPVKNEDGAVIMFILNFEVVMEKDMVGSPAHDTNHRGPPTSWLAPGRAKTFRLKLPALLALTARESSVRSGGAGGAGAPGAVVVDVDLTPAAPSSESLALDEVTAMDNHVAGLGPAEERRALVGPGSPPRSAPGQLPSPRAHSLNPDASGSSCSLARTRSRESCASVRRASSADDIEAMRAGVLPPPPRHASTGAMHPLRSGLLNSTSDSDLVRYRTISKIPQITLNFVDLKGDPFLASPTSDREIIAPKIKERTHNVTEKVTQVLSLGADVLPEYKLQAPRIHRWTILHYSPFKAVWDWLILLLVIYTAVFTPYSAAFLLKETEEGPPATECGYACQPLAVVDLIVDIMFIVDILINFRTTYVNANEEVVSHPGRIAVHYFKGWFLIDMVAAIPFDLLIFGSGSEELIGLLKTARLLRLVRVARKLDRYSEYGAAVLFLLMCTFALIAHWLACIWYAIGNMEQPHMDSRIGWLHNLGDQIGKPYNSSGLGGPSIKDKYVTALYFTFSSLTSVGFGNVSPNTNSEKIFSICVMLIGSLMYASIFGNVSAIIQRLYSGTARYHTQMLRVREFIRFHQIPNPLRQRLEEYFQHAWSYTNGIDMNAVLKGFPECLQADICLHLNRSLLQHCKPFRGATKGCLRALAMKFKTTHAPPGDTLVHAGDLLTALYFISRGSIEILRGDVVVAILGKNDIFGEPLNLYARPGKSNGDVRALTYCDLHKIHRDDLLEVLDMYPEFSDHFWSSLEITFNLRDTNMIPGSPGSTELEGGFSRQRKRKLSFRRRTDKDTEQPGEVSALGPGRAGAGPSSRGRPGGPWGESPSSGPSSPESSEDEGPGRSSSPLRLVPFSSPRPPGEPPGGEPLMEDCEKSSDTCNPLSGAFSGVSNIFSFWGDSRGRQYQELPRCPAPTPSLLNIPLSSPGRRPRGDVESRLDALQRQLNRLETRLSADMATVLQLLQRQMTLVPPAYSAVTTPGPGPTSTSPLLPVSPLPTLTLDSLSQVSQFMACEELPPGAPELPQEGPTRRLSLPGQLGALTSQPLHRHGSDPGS
Chain of Cytochrome P450 2C19 (P33261 whole entry): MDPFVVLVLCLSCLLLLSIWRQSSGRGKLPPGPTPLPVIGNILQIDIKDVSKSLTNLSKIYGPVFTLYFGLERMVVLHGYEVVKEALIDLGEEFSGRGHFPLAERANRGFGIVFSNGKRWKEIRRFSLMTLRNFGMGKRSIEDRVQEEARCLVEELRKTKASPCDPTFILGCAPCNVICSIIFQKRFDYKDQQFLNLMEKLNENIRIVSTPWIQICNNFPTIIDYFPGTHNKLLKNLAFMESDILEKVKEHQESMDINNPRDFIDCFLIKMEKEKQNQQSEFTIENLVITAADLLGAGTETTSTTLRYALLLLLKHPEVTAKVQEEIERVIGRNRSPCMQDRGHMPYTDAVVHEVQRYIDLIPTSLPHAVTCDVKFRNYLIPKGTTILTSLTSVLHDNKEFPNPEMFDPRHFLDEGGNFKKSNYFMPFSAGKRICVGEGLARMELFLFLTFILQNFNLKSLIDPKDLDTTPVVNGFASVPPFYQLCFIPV

Consider `O=C(NCC(=O)N1CC[C@H](N[C@H]2CC[C@@](O)(c3ccc(-c4ncccn4)cn3)CC2)C1)c1cccc(C(F)(F)F)c1` [PF-4136309], for which the inhibition result in data set [1], in data set [2] and in data set [10] was “inactive” each time. In addition, the bioavailability in [3] amounted to 78%. The half-life in [4] was 3.2 h. Besides, the AUC in data set [5] is 35.6 µM·h; in data set [14], 2.723 µM·h. Moreover, the IC50 in [6], in data set [7] and in data set [13] was > 30 µM throughout. The clearance in data set [8] was 7.67 mL/min/kg. The results for the Tmax in data set [9] and in data set [11] were 1.2 h and 0.25 h, respectively. In addition, the Drug metabolism result in data set [12] is recorded as “Not Active”.

The term bioavailability denotes dose-corrected exposure relative to a reference, in per cent. A high value points to much systemic uptake. Usually half-life stands for the time in which the quantity being followed falls by half. A low value points to rapid decline. Usually AUC stands for the area under the concentration-time curve, a measure of exposure. The low end stands for less exposure, the high end for more exposure. In general, IC50 refers to the point on the concentration scale where inhibition reaches its midpoint. The low end stands for greater potency, the high end for weaker potency. In general, clearance refers to the volume of plasma or blood freed of the substance per unit of time. High values mean a high capacity for elimination, low ones a low capacity for elimination. For orientation: Tmax means the time at which the peak concentration occurs.
